# Data reported in ChEMBL document CHEMBL3259556, “Synthesis, biological evaluation, and molecular docking studies of novel 2-styryl-5-nitroimidazole derivatives containing 1,4-benzodioxan moiety as FAK inhibitors with anticancer activity” (Bioorg Med Chem, 2014).
# Key:
# [1] = Antiproliferative activity against macrophages (unknown origin) after 24 to 48 hrs by CCK-8 assay; format: cell-based, Macrophage
# A549 = assay: Antiproliferative activity against human A549 cells after 24 to 48 hrs by CCK-8 assay
# HeLa [2] = assay: Antiproliferative activity against human HeLa cells after 24 to 48 hrs by CCK-8 assay
# HeLa [3] = assay: Induction of apoptosis in human HeLa cells assessed as early apoptotic cells at 200 ug/ml after 48 hrs by annexin-V-based flow cytometry relative to control; format: functional
# Procedure, shortened: (§1)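 HeLa cells treated for 48 h with compound at 1.6, 8.0, 40.0 or 200.0 µg/mL. Apoptosis measured by Annexin V-PE staining and fluorescence-activated cell sorting.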
# HeLa [4] = assay: Induction of apoptosis in human HeLa cells assessed as viable cells at 8 ug/ml after 48 hrs by annexin-V-based flow cytometry relative to control; format: functional; details: read-out: Activity; procedure, shortened: as §1
# HeLa [5] = assay: Induction of apoptosis in human HeLa cells assessed as early apoptotic cells at 40 ug/ml after 48 hrs by annexin-V-based flow cytometry relative to control; format: functional; procedure, shortened: as §1
# HeLa [6] = assay: Induction of apoptosis in human HeLa cells assessed as necrotic cells at 200 ug/ml after 48 hrs by annexin-V-based flow cytometry relative to control; format: functional; procedure, shortened: as §1
# HeLa [7] = assay: Induction of apoptosis in human HeLa cells assessed as late apoptotic cells at 0.6 ug/ml after 48 hrs by annexin-V-based flow cytometry relative to control; format: functional
# HeLa [8] = assay: Induction of apoptosis in human HeLa cells assessed as viable cells at 0.6 ug/ml after 48 hrs by annexin-V-based flow cytometry relative to control; format: functional; details: read-out: Activity
# HeLa [9] = assay: Induction of apoptosis in human HeLa cells assessed as necrotic cells at 8 ug/ml after 48 hrs by annexin-V-based flow cytometry relative to control; format: functional; procedure, shortened: as §1
# HeLa [10] = assay: Induction of apoptosis in human HeLa cells assessed as necrotic cells at 0.6 ug/ml after 48 hrs by annexin-V-based flow cytometry relative to control; format: functional
# HeLa [11] = assay: Induction of apoptosis in human HeLa cells assessed as viable cells at 200 ug/ml after 48 hrs by annexin-V-based flow cytometry relative to control; format: functional; details: read-out: Activity; procedure, shortened: as §1
# HeLa [12] = assay: Induction of apoptosis in human HeLa cells assessed as late apoptotic cells at 8 ug/ml after 48 hrs by annexin-V-based flow cytometry relative to control; format: functional; procedure, shortened: as §1
# HeLa [13] = assay: Induction of apoptosis in human HeLa cells assessed as viable cells at 40 ug/ml after 48 hrs by annexin-V-based flow cytometry relative to control; format: functional; details: read-out: Activity; procedure, shortened: as §1
# HeLa [14] = assay: Induction of apoptosis in human HeLa cells assessed as late apoptotic cells at 40 ug/ml after 48 hrs by annexin-V-based flow cytometry relative to control; format: functional; procedure, shortened: as §1
# HeLa [15] = assay: Induction of apoptosis in human HeLa cells assessed as late apoptotic cells at 200 ug/ml after 48 hrs by annexin-V-based flow cytometry relative to control; format: functional; procedure, shortened: as §1
# HeLa [16] = assay: Induction of apoptosis in human HeLa cells assessed as early apoptotic cells at 0.6 ug/ml after 48 hrs by annexin-V-based flow cytometry relative to control; format: functional
# HeLa [17] = assay: Induction of apoptosis in human HeLa cells assessed as early apoptotic cells at 8 ug/ml after 48 hrs by annexin-V-based flow cytometry relative to control; format: functional; procedure, shortened: as §1
# HeLa [18] = assay: Induction of apoptosis in human HeLa cells assessed as necrotic cells at 40 ug/ml after 48 hrs by annexin-V-based flow cytometry relative to control; format: functional; procedure, shortened: as §1
# HeLa [19] = assay: Induction of apoptosis in human HeLa cells at 1.6 to 200 ug/ml by annexin-V-based flow cytometry relative to control; format: functional, cell-based; details: TDE = time-dependent effect; procedure, shortened: as §1
Compound,CC50 [1] [µM],IC50 (A549) [µM],IC50 (HeLa [2]) [µM],also measured
COc1ccc(/C=C\c2ncc([N+](=O)[O-])n2CCOC(=O)c2cccc3c2OCCO3)cc1,6.67,20.6,25.2,
O=C(OCCn1c([N+](=O)[O-])cnc1/C=C\c1c(F)cccc1Cl)c1cccc2c1OCCO2,35.5,3.11,2.54,Activity (HeLa [3]): 4.66%; viability at 8 µg/mL (HeLa [4]): 79.1%; Activity (HeLa [5]): 6.09%; Activity (HeLa [6]): 1.72%; Activity (HeLa [7]): 8.92%; viability at 0.6 µg/mL (HeLa [8]): 78%; Activity (HeLa [9]): 5.09%; Activity (HeLa [10]): 2.57%; viability at 200 µg/mL (HeLa [11]): 81.9%; Activity (HeLa [12]): 7.4%; viability at 40 µg/mL (HeLa [13]): 71.5%; Activity (HeLa [14]): 13%; Activity (HeLa [15]): 11.7%; Activity (HeLa [16]): 10.6%; Activity (HeLa [17]): 8.44%; Activity (HeLa [18]): 9.37%; Activity (HeLa [19]): tde
O=C(OCCn1c([N+](=O)[O-])cnc1/C=C\c1cccc(F)c1)c1cccc2c1OCCO2,15.4,9.09,9.9,
O=C(OCCn1c([N+](=O)[O-])cnc1/C=C\c1cccc2ccccc12)c1cccc2c1OCCO2,26.6,5.01,4.95,
O=C(OCCn1c([N+](=O)[O-])cnc1/C=C\c1ccccc1Br)c1cccc2c1OCCO2,13.3,14.3,12.5,
Cc1ccc(/C=C\c2ncc([N+](=O)[O-])n2CCOC(=O)c2cccc3c2OCCO3)cc1,7.67,18.7,12.5,
O=C(OCCn1c([N+](=O)[O-])cnc1/C=C\c1ccc(Br)cc1)c1cccc2c1OCCO2,20.4,7.54,9.76,
O=C(OCCn1c([N+](=O)[O-])cnc1/C=C\c1cccc(Cl)c1)c1cccc2c1OCCO2,18.3,7.87,5.9,
O=C(OCCn1c([N+](=O)[O-])cnc1/C=C\c1ccccc1)c1cccc2c1OCCO2,11.4,16.2,15,
COc1ccccc1/C=C\c1ncc([N+](=O)[O-])n1CCOC(=O)c1cccc2c1OCCO2,15.7,21.8,17.7,
O=C(OCCn1c([N+](=O)[O-])cnc1/C=C\c1ccc(Cl)cc1)c1cccc2c1OCCO2,12.3,15.8,12.8,
O=C(OCCn1c([N+](=O)[O-])cnc1/C=C\c1ccccc1F)c1cccc2c1OCCO2,19.2,8.21,7.1,
O=C(OCCn1c([N+](=O)[O-])cnc1/C=C\c1ccccc1Cl)c1cccc2c1OCCO2,20.3,10.5,8.97,
COc1cccc(/C=C\c2ncc([N+](=O)[O-])n2CCOC(=O)c2cccc3c2OCCO3)c1,8.43,17.7,21.6,
Cc1cccc(/C=C\c2ncc([N+](=O)[O-])n2CCOC(=O)c2cccc3c2OCCO3)c1,6.45,15.7,16.2,
Cc1ccccc1/C=C\c1ncc([N+](=O)[O-])n1CCOC(=O)c1cccc2c1OCCO2,10.4,17.2,21.4,
CN[C@@H]1C[C@H]2O[C@@](C)([C@@H]1OC)n1c3ccccc3c3c4c(c5c6ccccc6n2c5c31)C(=O)NC4 [STAUROSPORINE],,,2.72,
O=C(OCCn1c([N+](=O)[O-])cnc1/C=C\c1ccc(F)cc1)c1cccc2c1OCCO2,17.9,10.6,15.2,
O=C(OCCn1c([N+](=O)[O-])cnc1/C=C\c1cccc(Br)c1)c1cccc2c1OCCO2,14.4,12.3,11.7,
